Source: PubChem BioAssay
Only some compounds are listed: those with a hit (about 5.1% of all), similar ones and a draw of the others.
APP 5'UTR act – APP 5'UTR luciferase reporter activation; SH-SY5Y APP 5'UTR luciferase reporter, luminescence; zero percent = DMSO vehicle wells; activation, % at 2 µM; 190,000 tested, 1% active;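 active = activation above a set limit, based on mean plus 3 SD of controls, cut at about 140% in these data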
STAT3 blocker – reduces IL-6 driven STAT3 reporter signal; U3A cells, IL-6 STAT3-luciferase reporter, luminescence; host cell line lacks STAT1; inhibition, % at 5.5 µM; 190,000 tested, 0.89% active;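 active = inhibition above the mean inhibition across all screened compounds plus 3 SD, cut at about 44% in these data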
STAT1 blocker – STAT1 signaling inhibition. NIH 3T3 STAT1-luciferase reporter, IFN-gamma, luminescence. inhibition, % at 5.5 µM. 200,000 tested, 0.35% active. AID 920;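 active = inhibition above a set limit, the mean inhibition across all tested compounds plus 3 SD, cut at about 34% in these data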
STAT3 act – increases IL-6 driven STAT3 reporter signal. U3A cells, IL-6 STAT3-luciferase reporter, luminescence; 100% = signal with IL-6 EC80 alone. activation (% of control), % at 5.6 µM. 190,000 tested, 0.91% active. AID 871;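 active = activation above the screen-wide mean of compound activation plus 3 SD, cut at about 130% in these data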
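Material: STAT1-lacking human U3A cells, STAT3 luciferase reporter | Benchmarks: IL-6-only wells as 100% reference | Probe or stimulus: IL-6 (33 ng/mL) | Timing: Compound 1 h, then IL-6 6 h at 37 °C | Detection: Luminescence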
STAT1 act – STAT1 signaling activation | NIH 3T3 STAT1-luciferase reporter, IFN-gamma, luminescence; 100% = IFN-gamma alone, no compound | activation (% of control), % at 5.5 µM | 200,000 tested, 2.6% active | AID 932;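 active = activation above the screen-wide mean activation plus 3 SD, cut at about 130% in these data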
NF-kB neuron act – compounds increasing NF-kB expression in human neuronal cells; fold change at 12.5 µM; 190,000 tested, 1.6% active; NF-kB reporter expression; hits give high values; AID 1239; in the data active = fold change above about 3.3
Large screens that a line does not name were inactive.

Cc1c(C(=O)NC2=NCCS2)oc2ccccc12	STAT1 act 137, NF-kB neuron act 7.6
O=c1c(Cl)c(N2CCOCC2)cnn1-c1nc2ccccc2[nH]1	STAT1 act 136
Cc1csc(NC(=O)c2ccccc2C(=O)O)n1	none
Cc1cccc(-n2ncc3c(N(CCO)CCO)ncnc32)c1	STAT1 act 130
CCCN1CCC(NC(=O)Nc2ccc(Br)cc2)CC1	none
O=C(N/N=C/c1ccc(-c2ccccc2Cl)o1)c1ccccc1	STAT1 act 137
CC(C)(C)S(=O)(=O)c1cnc2c(-c3ccc(Cl)cc3)cnn2c1N	none
Nc1ccc2nc(NC(=O)C3CCCCC3)sc2c1	STAT1 act 146, NF-kB neuron act 4.8
Cc1ccc(Oc2c(C=O)c3ccccc3n2C)cc1	STAT3 act 144.8
CC(=O)c1sc2nc(C)cc(C)c2c1N	none
N#Cc1ccccc1NC(=O)c1ccc2c(Cl)c3c(nc2c1)CCCC3	none
Cc1nn(-c2ccccc2)c(N2CCCC2)c1/C=C1\N=C(c2ccc(OC(C)C)cc2)OC1=O	none
COc1ccc(OCC(=O)Nc2ccc(NC(=O)c3cccs3)c(OC)c2)cc1	none
CCN(CC)c1ccc(/C=N\NC(N)=O)cc1	none
COc1cc(C2C(C#N)=C(N)Oc3cc(N)ccc32)cc(OC)c1OC (stereo not drawn)	NF-kB neuron act 3.7
COc1cccc(C(=O)NCC(=O)OCC(=O)c2ccccc2)c1	STAT1 act 150.4
COc1ccc(N2C(=O)C3CC(C)=C(C)CC3C2=O)c(OC)c1 (stereo not drawn)	none
O=C(Nc1ccc(SC(F)F)cc1)C1=COCCO1	APP 5'UTR act 201, STAT1 act 133, NF-kB neuron act 5.2
CCN(CC)S(=O)(=O)c1cc(C(=O)Nc2ccc(Cl)cn2)ccc1C	APP 5'UTR act 183, STAT1 act 135
CC(C)(C)NC(=O)c1ccc(Sc2ccccc2)c([N+](=O)[O-])c1	none
O=C(Nc1cccnc1)c1ccc(-c2ccc(Cl)cc2)o1	none
CCc1nnc(NC(=O)CSc2nnc(-c3cccnc3)n2C)s1	none
Cc1cc2nn(-c3ccccc3)nc2cc1NC(=O)c1cccs1	STAT1 act 143
COc1ccc(NC(=O)c2ccc3c(c2)OCO3)cc1Cl	APP 5'UTR act 137.7, NF-kB neuron act 4.97
CS(=O)(=O)N1CCC(C(=O)NCc2ccc3c(c2)OCO3)CC1	none (no result: NF-kB neuron act)
Fc1ccc(N=C2NN=C(c3cc(F)ccc3F)CS2)cc1	none
Cc1ccc(-c2cc(C(=O)N3CCCc4ccccc43)no2)cc1	STAT1 act 137
CN(C(=O)c1cccnc1)c1nnc(-c2cnccn2)s1	none
COc1ccc(C(=O)NCc2nnc(SCC(=O)Nc3nc4ccc(C)cc4s3)o2)cc1OC	none
O=C(COC(=O)C1CC1)Nc1ccc2c(c1)OCO2	none
COc1ccccc1NC(=O)Cn1c(CCC(=O)O)ccc1-c1ccccc1	none
CC(C)(C)N=Cc1cc(-c2ccccc2)sc1O	STAT1 act 138.5 (no result: APP 5'UTR act)
O=C(COc1ccc(OCc2ccccc2)cc1)NN=C1CCCC1	none
Cc1cc(C)nc(N/N=C/c2cccc(Cl)c2)n1	none
CCn1c(COc2cc(C)ccc2C(C)C)nnc1SCC(=O)Nc1nccs1	none
CCOC(=O)c1ccc2nc(NC(=O)c3cccs3)sc2c1	STAT1 act 140, NF-kB neuron act 7
Cc1oc(CSCC2CCCO2)cc1C(=O)O (stereo not drawn)	STAT1 act 148
Cc1ccccc1OCc1nc2ccccc2[nH]1	STAT1 act 130, NF-kB neuron act 4.2
Fc1ccc(Cn2ccc(-c3cnc(-c4ccccc4)s3)n2)cc1	STAT1 act 131
CN1CCN(CC(=O)Nc2ccccc2[N+](=O)[O-])CC1	NF-kB neuron act 5.49
CN(C)c1ccc(NC(=O)Oc2ccccc2)cc1	STAT1 act 130
O=C(Nc1ccc(N2CCCC2)cc1)C(c1ccccc1)c1ccccc1	none
COc1ccc(OC)c(NC(=O)CSc2ccc3nnc(-c4cccnc4)n3n2)c1	none
Nc1c(C(=O)Nc2nc3ccccc3s2)sc2nc(-c3cccs3)ccc12	STAT1 act 140
Cc1c(C(=O)Nc2cnccn2)oc2ccccc12	NF-kB neuron act 4.7
Cc1ccc(-n2ncc3c(SCc4ccccn4)ncnc32)c(C)c1	STAT1 act 137
CNc1cnn(-c2ccc(C)cc2)c(=O)c1Cl	STAT1 act 128.8
COc1cccc(N2CCN(C(=O)c3ccc4nc(N5CCCCC5)sc4c3)CC2)c1	STAT1 act 136.0
CCc1cccc(Nc2cnn(C34C[C@@H]5C[C@@H](CC(CC(=O)O)(C5)C3)C4)c(=O)c2Cl)c1	STAT1 act 137.8
COc1cc(C(=O)Nc2ccc(S(=O)(=O)N(C)c3ccccc3)cc2)cc(OC)c1OC	none
Cc1[nH]n(-c2ccccc2)c(=O)c1C(c1ccc(O)c([N+](=O)[O-])c1)c1c(C)[nH]n(-c2ccccc2)c1=O	none (no result: NF-kB neuron act)
Clc1ccc(-c2nc(Cc3ccccc3)no2)cc1	none
O=C(Nc1nc2ccc(S(=O)(=O)N3CCCC3)cc2s1)c1cccs1	none
Fc1ccc(OCc2nc(-c3cccs3)no2)cc1	STAT1 act 140
Cc1nc2ccc(S(=O)(=O)NCC(=O)NC(C)c3ccccc3)cc2s1 (stereo not drawn)	none
CC(C)(C)OC(=O)N1CCC(c2cc(-c3cccs3)n[nH]2)CC1	none
CCOC(=O)N=Nc1c2ccccc2c2nc3no[nH]c3nc12	STAT3 blocker 67.5, STAT1 blocker 88.7
S=C(c1ccc(-c2cc(Cl)ccc2Cl)o1)N1CCOCC1	none
Cc1nc(-c2ccccc2Cl)sc1C(=O)/C=C/N(C)C	none
Cc1ccc(C(=O)Nc2ccc(S(=O)(=O)N3CCOCC3)cc2)cc1	none
CCN(CC)C(=O)c1cc2sc3ccccc3c2s1	STAT1 act 141.6
CCCc1ccc(OCc2nc(-c3ccc(NC(=O)c4ccco4)cc3)no2)cc1	STAT1 act 133.0
NC(=O)c1ccsc1NC(=O)c1cc(=O)c2ccccc2o1	STAT1 act 138.4
O=C(N/N=C\C=C\c1ccco1)c1cc(-c2ccc3ccccc3c2)n[nH]1	STAT1 act 133
COc1ccc(/C(O)=C2/C(=O)C(=O)N(CCN3CCOCC3)C2c2ccccn2)cc1 (stereo not drawn)	STAT1 act 143
CCOC(=O)c1ccc2ncc(-c3ccccc3)nc2c1	APP 5'UTR act 138.7, STAT1 act 148.2, NF-kB neuron act 4.21
CSc1ncccc1C(=O)OCC(=O)NC(C)C	none
CCC(NC(=O)Nc1nnc(C(F)(F)F)s1)(C(F)(F)F)C(F)(F)F	STAT3 blocker 99, STAT1 blocker 61
O=C(O)c1ccc(/C=N/Nc2ccc(F)cc2F)cc1	APP 5'UTR act 170, NF-kB neuron act 12
CC(=O)N1CCCc2cc(S(=O)(=O)Nc3ccc4c(c3)OCO4)ccc21	none (no result: APP 5'UTR act, STAT3 blocker, STAT1 blocker, STAT3 act, STAT1 act)
